{"source": "ChEMBL document CHEMBL1131113", "about": "“Design and synthesis of [2-(8,9-dioxo-2,6-diazabicyclo[5.2.0]non-1(7)-en-2-yl)-ethyl]phosphonic acid (EAA-090), a potent N-methyl-D-aspartate antagonist, via the use of 3-cyclobutene-1,2-dione as an achiral alpha-amino acid bioisostere” (J Med Chem, 1998)", "key": {"Mus musculus": {"tested_on": "Mus musculus", "experiment": "Effective dose against NMDA-induced lethality in mice on ip administration", "assay_type": "functional"}, "Glutamate NMDA receptor [1]": {"target": "Glutamate NMDA receptor", "experiment": "Tested in vitro for antagonistic activity at N-methyl-D-aspartate glutamate receptor by measuring displacement of [3H]TCP from crude synaptic membrane preparations obtained from rat brain", "assay_type": "functional", "procedure,_shortened": "(§1)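 Same membranes incubated in triplicate 60 min at 25 °C with 2.5 nM [3H]TCP, 3 μM L-glutamate, 1 μM glycine, test drug. Nonspecific binding defined with 100 μM MK-801. Vacuum filtration on 0.1% PEI-pretreated filters, ice-cold buffer rinses, scintillation counting. IC50 with 95% confidence limits by nonlinear logistic regression over 5–10 concentrations.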"}, "Glutamate NMDA receptor [2]": {"target": "Glutamate NMDA receptor", "experiment": "Displacement of [3H]CPP from rat brain synaptic membrane N-methyl-D-aspartate glutamate receptor", "procedure,_shortened": "(§2)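 Crude synaptic membranes, thawed, washed once in Tris-HCl, resuspended at 0.3–0.5 mg protein/mL (Lowry). Affinity from displacement of [3H]CPP binding per Murphy's method.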"}, "[3]": {"target": "T1, Glutamate NMDA receptor (Rattus norvegicus) (UniProt P35439+Q00959+Q00960+Q00961+Q62645+Q8VHN2+Q9R1M7)", "experiment": "Tested in vitro at 10000 nM for binding affinity at N-methyl-D-aspartate glutamate receptor by measuring displacement of [3H]CPP from crude synaptic membrane preparations obtained from rat brain", "procedure,_shortened": "as §2"}, "[4]": {"target": "T1, Glutamate NMDA receptor (Rattus norvegicus)", "experiment": "Tested in vitro at 100 uM for antagonistic activity at N-methyl-D-aspartate glutamate receptor by measuring displacement of [3H]TCP from crude synaptic membrane preparations obtained from rat brain", "assay_type": "functional", "procedure,_shortened": "as §1"}, "Rattus norvegicus": {"organism": "Rattus norvegicus", "experiment": "Effect on infarct volume in the rat was determined by rat permanent focal ischemia model", "assay_type": "functional", "procedure,_shortened": "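Male Fisher-344 rats (290–310 g) under 2–4% isoflurane. Right common carotid occluded and distal MCA electrocoagulated transcranially, body temperature 37 ± 1 °C. Single iv bolus via tail vein (1 mL/kg, 10 mg/kg in 0.9% NaCl) 5 min post-occlusion. At 24 h, cresyl violet-stained 20 μm frozen sections at 400-μm intervals; infarct volume by image analysis; mean ± SE.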"}}}
{"smiles": "O=C1C2=NCCCN(CCCP(=O)(O)O)C2=C1O", "values": [{"measurement": "ED50", "setting": "Mus musculus", "value": "> 10", "unit": "mg/kg"}, {"measurement": "IC50", "setting": "Glutamate NMDA receptor [1]", "value": "> 100", "unit": "µM"}, {"measurement": "IC50", "setting": "Glutamate NMDA receptor [2]", "value": "> 1", "unit": "µM"}]}
{"smiles": "O=C1C2=NCCCN(CCc3nnn[nH]3)C2=C1O", "values": [{"measurement": "ED50", "setting": "Mus musculus", "value": "> 5", "unit": "mg/kg"}, {"measurement": "inhibition", "setting": "[3]", "value": 41, "unit": "%"}, {"measurement": "IC50", "setting": "Glutamate NMDA receptor [1]", "value": "> 100", "unit": "µM"}]}
{"smiles": "O=C1C2=NCCCN(Cc3nn[nH]n3)C2=C1O", "values": [{"measurement": "ED50", "setting": "Mus musculus", "value": "> 10", "unit": "mg/kg"}, {"measurement": "IC50", "setting": "Glutamate NMDA receptor [1]", "value": 18, "unit": "µM"}, {"measurement": "IC50", "setting": "Glutamate NMDA receptor [2]", "value": 0.038, "unit": "µM"}]}
{"smiles": "O=C([O-])CCN1CCCN=C2C(=O)C(O)=C21.[Na+]", "values": [{"measurement": "ED50", "setting": "Mus musculus", "value": "> 20", "unit": "mg/kg"}, {"measurement": "inhibition", "setting": "[4]", "value": 53, "unit": "%"}, {"measurement": "IC50", "setting": "Glutamate NMDA receptor [2]", "value": 0.34, "unit": "µM"}]}
{"smiles": "O=C1C2=NCCN(CCP(=O)(O)O)C2=C1O", "values": [{"measurement": "ED50", "setting": "Mus musculus", "value": 6.1, "unit": "mg/kg"}, {"measurement": "IC50", "setting": "Glutamate NMDA receptor [1]", "value": 29, "unit": "µM"}, {"measurement": "IC50", "setting": "Glutamate NMDA receptor [2]", "value": 0.092, "unit": "µM"}]}
{"smiles": "O=C(O)[C@@H]1C[C@H](CP(=O)(O)O)CCN1", "note": "(single isomer, unassigned) [SELFOTEL]", "values": [{"measurement": "ED50", "setting": "Mus musculus", "value": 1.5, "unit": "mg/kg"}, {"measurement": "IC50", "setting": "Glutamate NMDA receptor [1]", "value": 22, "unit": "µM"}]}
{"smiles": "O=C1C(O)=C2/C1=N\\CCCCN2CCP(=O)(O)O", "values": [{"measurement": "ED50", "setting": "Mus musculus", "value": "> 3", "unit": "mg/kg"}, {"measurement": "IC50", "setting": "Glutamate NMDA receptor [1]", "value": 36, "unit": "µM"}, {"measurement": "IC50", "setting": "Glutamate NMDA receptor [2]", "value": 0.049, "unit": "µM"}]}
{"smiles": "CC1(C)CN=C2C(=O)C(O)=C2N(CCP(=O)(O)O)C1", "values": [{"measurement": "ED50", "setting": "Mus musculus", "value": 22, "unit": "mg/kg"}, {"measurement": "inhibition", "setting": "[4]", "value": 59, "unit": "%"}, {"measurement": "IC50", "setting": "Glutamate NMDA receptor [2]", "value": 0.28, "unit": "µM"}]}
{"smiles": "O=c1c2c(c1=O)N(CCP(=O)(O)O)CCCN2", "note": "[PERZINFOTEL]", "values": [{"measurement": "ED50", "setting": "Mus musculus", "value": 2.1, "unit": "mg/kg"}, {"measurement": "IC50", "setting": "Glutamate NMDA receptor [1]", "value": 7.6, "unit": "µM"}, {"measurement": "IC50", "setting": "Glutamate NMDA receptor [2]", "value": 0.03, "unit": "µM"}, {"measurement": "Infarct volume", "setting": "Rattus norvegicus", "value": 43.2, "unit": "mm**3"}]}
{"smiles": "O=C1C2=NCC(O)CN(CCP(=O)(O)O)C2=C1O", "note": "(configuration not stated)", "values": [{"measurement": "ED50", "setting": "Mus musculus", "value": 1.8, "unit": "mg/kg"}, {"measurement": "IC50", "setting": "Glutamate NMDA receptor [1]", "value": 10, "unit": "µM"}, {"measurement": "IC50", "setting": "Glutamate NMDA receptor [2]", "value": 0.019, "unit": "µM"}]}
{"smiles": "O=C([O-])CN1CCCN=C2C(=O)C(O)=C21.[Na+]", "values": [{"measurement": "ED50", "setting": "Mus musculus", "value": "> 20", "unit": "mg/kg"}, {"measurement": "inhibition", "setting": "[4]", "value": 64, "unit": "%"}, {"measurement": "IC50", "setting": "Glutamate NMDA receptor [2]", "value": 0.55, "unit": "µM"}]}
{"smiles": "O=C1C2=NCCCN(C/C=C/P(=O)(O)O)C2=C1O", "values": [{"measurement": "ED50", "setting": "Mus musculus", "value": "> 5", "unit": "mg/kg"}, {"measurement": "IC50", "setting": "Glutamate NMDA receptor [1]", "value": "> 100", "unit": "µM"}, {"measurement": "IC50", "setting": "Glutamate NMDA receptor [2]", "value": "> 10", "unit": "µM"}]}
{"smiles": "Nc1c(NCCP(=O)(O)O)c(=O)c1=O", "values": [{"measurement": "ED50", "setting": "Mus musculus", "value": 29, "unit": "mg/kg"}]}
